This is a sample that favours compounds with a hit; in the whole collection about 1.3% have one here.
PP5 inh: blocks human protein phosphatase 5 activity | purified PP5c, OMFP substrate fluorescence | AID 1987 | P53041 | inhibition, % at 6.7 µM | 0.18% of 320,000 active;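 active = inhibition above the campaign's mean inhibition across all tested compounds plus 3 SD, cut at about 9.5% in these data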
PP1 counter: PP1-alpha (human) inhibition in PP5 counter-screen; P62136; purified PP1alpha, OMFP fluorescence; inhibition, % at 6.7 µM; 0.9% of 320,000 active; AID 2235;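 active = inhibition above the mean inhibition of all tested compounds plus 3 SD, computed separately for each screening campaign, cut at about 15% in these data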
Target sequence (P62136 whole entry, looked up): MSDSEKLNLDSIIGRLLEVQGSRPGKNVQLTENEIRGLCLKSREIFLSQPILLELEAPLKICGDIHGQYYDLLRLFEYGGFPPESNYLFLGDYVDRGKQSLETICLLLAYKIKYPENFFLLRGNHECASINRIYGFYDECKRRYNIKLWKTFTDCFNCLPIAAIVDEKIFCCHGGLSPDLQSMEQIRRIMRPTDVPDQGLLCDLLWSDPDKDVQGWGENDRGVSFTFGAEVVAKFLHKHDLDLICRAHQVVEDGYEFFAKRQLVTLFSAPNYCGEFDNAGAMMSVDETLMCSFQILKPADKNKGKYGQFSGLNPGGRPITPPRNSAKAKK
NR2E3 ag-1: NR2E3 (human) agonism; Q9Y5X4; GST-NR2E3/biotin-RetCOR TR-FRET, 1536-well; inhibition of corepressor binding, % at 4.78 µM; 0.12% of 320,000 active;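 active = percent inhibition above the cutoff of mean plus 3 SD of all tested compounds, set per screening campaign, cut at about 20% in these data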
Target sequence (Q9Y5X4 whole entry, looked up): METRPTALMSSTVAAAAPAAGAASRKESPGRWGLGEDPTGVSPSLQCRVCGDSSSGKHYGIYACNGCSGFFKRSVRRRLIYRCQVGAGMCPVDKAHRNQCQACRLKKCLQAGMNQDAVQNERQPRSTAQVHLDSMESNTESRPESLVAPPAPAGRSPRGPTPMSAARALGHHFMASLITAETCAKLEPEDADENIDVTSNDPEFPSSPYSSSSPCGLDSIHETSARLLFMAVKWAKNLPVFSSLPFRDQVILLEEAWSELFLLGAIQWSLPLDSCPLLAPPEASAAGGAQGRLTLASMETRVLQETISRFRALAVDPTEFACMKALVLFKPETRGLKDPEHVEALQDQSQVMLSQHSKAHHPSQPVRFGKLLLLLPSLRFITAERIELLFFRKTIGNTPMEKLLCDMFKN
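Format: 1536-well format; test system: GST-NR2E3 and biotin-RetCOR proteins; read-out basis: percent inhibition of TR-FRET ratio; timing: 5 h incubation at 4 °C; detection: time-resolved FRET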
NR2E3 ag-2: human photoreceptor-specific nuclear receptor agonism | 0.35% of 360,000 active | inhibition of corepressor binding, % at 3.98 µM | CHO-S Gal4-NCOR/VP16-NR2E3 two-hybrid, luciferase;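 active = inhibition above the mean of all tested compounds plus 3 SD, cut at about 70% in these data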;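 also: higher means lower luciferase signal from less NR2E3 corepressor binding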
NR2E3 ag conf: NR2E3 agonism confirmed in two-hybrid assay | shares compounds with NR2E3 ag-2 | CHO-S mammalian two-hybrid NR2E3-NCOR, luciferase luminescence | inhibition, % at 3.98 µM | 51% of 2,300 active | AID 624378;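 active = average inhibition above a cutoff equal to the mean inhibition of all tested compounds plus one SD, cut at about 70% in these data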
GAL4-VP16 luc: GAL4-VP16 reporter inhibition in NR2E3 agonist counterscreen. shares compounds with NR2E3 ag-2. CHO-S GAL4-VP16 luciferase reporter, luminescence. inhibition, % at 3.98 µM. 29% of 2,300 active;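 active = mean inhibition above a cutoff equal to the average over all tested compounds plus one standard deviation, cut at about 70% in these data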;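 also: luciferase from a UAS reporter driven by GAL4-VP16 transactivation; higher means less reporter light so more repression of VP16 activity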
Each line names hits and unclear results; the compound was inactive in the other large screens (follow-up assays come after a bar, where shown).

COc1cc(CN2CCCC(C(=O)c3ccc4c5c(cccc35)CC4)C2)cc(OC)c1O (centres undefined)	none
c1ccc2c(c1)CCN(c1ncnc3c1[nH]c1ccccc13)C2	NR2E3 ag-2 88.7 | NR2E3 ag conf 94.8 | GAL4-VP16 luc 88.4
Cc1cc(NC(=O)CSc2nc3c(sc4ccccc43)c(=O)n2CCc2ccccc2)n[nH]1	none
CCCCC[C@@H]1C=C(C(=O)O)[C@H](c2ccc(CC)cc2)N1S(=O)(=O)c1ccc(C)cc1	none (no result: PP5 inh, PP1 counter, NR2E3 ag-1) | NR2E3 ag conf inactive | GAL4-VP16 luc inactive
S=c1[nH]cnc2scc(-c3ccc(Br)cc3)c12	NR2E3 ag-2 81.0 | NR2E3 ag conf inactive | GAL4-VP16 luc inactive
Cc1ccsc1C(=O)NNC(=O)c1ccncc1	none (no result: PP5 inh, PP1 counter, NR2E3 ag-1)
O=C1c2ccccc2C(c2nnnn2Cc2ccccc2)N1Cc1cccnc1 (centres undefined)	none (no result: PP5 inh, PP1 counter, NR2E3 ag-1)
O=C(Cn1c(NCCO)nc2ccccc21)NCCc1ccccc1	none
O=S(=O)(CS(=O)(=O)c1ccccc1)c1ccccc1	none (no result: PP5 inh, PP1 counter, NR2E3 ag-1)
C=CCN(CC=C)C(=S)NC(=O)c1ccc([N+](=O)[O-])cc1	none | NR2E3 ag conf inactive | GAL4-VP16 luc inactive
Cc1cc(S(=O)(=O)NCc2ccncc2)c(C)cc1Br	NR2E3 ag-2 101.1 | NR2E3 ag conf 93.8 | GAL4-VP16 luc 81.7
Cc1nc2c(-c3ccc(F)cc3)cnn2c(N)c1-c1ccccc1	NR2E3 ag-2 77.3 | NR2E3 ag conf inactive | GAL4-VP16 luc inactive
COC(=O)C[C@@H]1C[C@@H]2c3cc(NS(=O)(=O)c4ccccc4)ccc3O[C@@H]2[C@@H](CO)O1	none (no result: PP5 inh, PP1 counter, NR2E3 ag-1)
CCOc1ccc(S(=O)(=O)n2cnc3cc(C)c(C)cc32)cc1	none | NR2E3 ag conf 83.3 | GAL4-VP16 luc 76.0
CCOc1c(Br)cc(CNc2ccc3c(c2)OCCO3)cc1OC	none | NR2E3 ag conf inactive | GAL4-VP16 luc inactive
COc1ccccc1-n1c(=O)oc2ccc(Cl)cc2c1=O	NR2E3 ag-2 73 | NR2E3 ag conf 96 | GAL4-VP16 luc inactive
Cc1ccc(OCc2cc(C(=O)N3CCC(Oc4cccnc4)CC3)no2)cc1C	NR2E3 ag-2 96.9 | NR2E3 ag conf 91.4 | GAL4-VP16 luc inactive
Cc1cc(C(=O)NNc2ccccc2F)no1	none | NR2E3 ag conf inactive | GAL4-VP16 luc inactive
OC1(c2cccc(C(F)(F)F)c2)CCN(c2ncnc3c2[nH]c2ccccc23)CC1	none | NR2E3 ag conf inactive | GAL4-VP16 luc inactive
CC(=O)c1ccc(OCc2cc(C(=O)N3CCC(Oc4ccccc4C)CC3)no2)cc1	none
COCc1ccc(C(=O)NC2CCCc3c2cnn3-c2cc(C)cc(C)c2)s1 (centres undefined)	none (no result: PP5 inh, PP1 counter, NR2E3 ag-1) | NR2E3 ag conf inactive | GAL4-VP16 luc inactive
Cc1ccc(S(=O)(=O)N2CCC(C(=O)Nc3nnc(C)s3)CC2)cc1	none
Cc1ccc(C)c(NC(=S)c2ccccn2)c1	none | NR2E3 ag conf inactive | GAL4-VP16 luc inactive
Nc1nc2cc3c(cc2cc1C(=O)NCc1ccc(F)cc1)OCO3	NR2E3 ag-2 88.1 (no result: PP5 inh, PP1 counter, NR2E3 ag-1) | NR2E3 ag conf 93.5 | GAL4-VP16 luc 72.4
Cc1ccc(Cl)cc1NC(C#N)c1ccccc1 (centres undefined)	none
N#C/C(=N\Nc1cccc(C(F)(F)F)c1)C(=O)c1csc(-c2cccnc2)n1	NR2E3 ag-2 77 | NR2E3 ag conf 94 | GAL4-VP16 luc 77
O=C(Nc1ccc(Br)cc1)c1ccc(F)c(S(=O)(=O)NCc2cccs2)c1	NR2E3 ag-2 82.6 | NR2E3 ag conf 96.7 | GAL4-VP16 luc 82.3
O=c1[nH]c2ccc(S(=O)(=O)N3CCN(c4ccccc4F)CC3)cc2s1	none | NR2E3 ag conf inactive | GAL4-VP16 luc inactive
Cc1ccc2oc(/N=C(\N)NC(=O)C3CC3)nc2c1	none
CCCCNc1c(-c2ccc(OC)c(SC3CCCCC3)c2)nc2ccc(C)cn12	none (no result: PP5 inh, PP1 counter, NR2E3 ag-1) | NR2E3 ag conf inactive | GAL4-VP16 luc inactive
N#Cc1cccc(C=C(C(=O)c2ccccc2)c2ccccc2)c1	none (no result: PP5 inh, PP1 counter, NR2E3 ag-1)
c1ccc(-c2nnc3sc(CN4CCc5ccccc54)cn23)cc1	none | NR2E3 ag conf inactive | GAL4-VP16 luc inactive
Cc1nn(C(C)(C)C)c(C)c1/C=N/OC(=O)Nc1ccc(Cl)c(Cl)c1	NR2E3 ag-2 92 | NR2E3 ag conf inactive | GAL4-VP16 luc 96
Cc1ccc(S(=O)(=O)NCc2ccccc2)cc1C(=O)NCC(=O)Nc1c(C)cccc1C	none (no result: PP5 inh, PP1 counter, NR2E3 ag-1)
CC(C)(NO)/C(=N\O)c1ccc(Cl)cc1	none
Cc1cccc(OCCCC(=O)Nc2nc3ccccc3[nH]2)c1	none | NR2E3 ag conf 72.4 | GAL4-VP16 luc inactive
Cc1ccc(S(=O)(=O)N2CCCCC2)cc1NCC(=O)Nc1ccc(Br)cc1F	none (no result: PP5 inh, PP1 counter, NR2E3 ag-1) | NR2E3 ag conf 81 | GAL4-VP16 luc 72
CCc1nc2c(OCCn3cccc3)cccn2c1N(C)C(=O)c1ccc(OC)cc1	none (no result: PP5 inh, PP1 counter, NR2E3 ag-1)
CC1Cc2cc(S(=O)(=O)N3CCN(c4ccc(Cl)cc4)CC3)ccc2N1C(=O)C1CC1 (centres undefined)	none
O=C(O)CCCCCNC(=O)OCC1c2ccccc2-c2ccccc21	none
Cc1nnsc1C(=O)NC1CCCc2c1cnn2-c1ccc(C(C)(C)C)cc1 (centres undefined)	NR2E3 ag-2 93.0 | NR2E3 ag conf 78.2 | GAL4-VP16 luc 74.6
CC1(C(=O)NCc2cccc(Cl)c2)Cc2c(-c3ccc4c(c3)OCO4)ccnc2O1 (centres undefined)	none (no result: PP5 inh, PP1 counter, NR2E3 ag-1)
CCC(C)NS(=O)(=O)c1ccc(S(=O)(=O)N2CCCC3(CCCCC3)C2)cc1 (centres undefined)	NR2E3 ag-2 85.2 | NR2E3 ag conf 89.5 | GAL4-VP16 luc 73.3
Cc1sc2ncnc(NCC(C)(C)N3CCOCC3)c2c1C	NR2E3 ag-2 91.2 | NR2E3 ag conf 79.7 | GAL4-VP16 luc inactive
C=C1[C@@H](OC(C)=O)C=C[C@@]2(C)C=CC(=O)[C@@](C)(OC(C)=O)[C@@H]2[C@@H](OC(C)=O)[C@]2(O)[C@@H](C)C(=O)O[C@H]2[C@H]1Cl	none (no result: PP5 inh, PP1 counter, NR2E3 ag-1)
O=C(O)C(Cc1ccccc1)N1C(=O)/C(=C/C=C/c2ccco2)SC1=S (centres undefined)	none (no result: PP5 inh, PP1 counter, NR2E3 ag-1)
CC1(c2ccc3ccccc3c2)NC(=O)N(CC(=O)N2CCN(Cc3ccc(C#N)cc3)CC2)C1=O (centres undefined)	NR2E3 ag-2 105.2 (no result: PP5 inh, PP1 counter, NR2E3 ag-1) | NR2E3 ag conf 90.5 | GAL4-VP16 luc 80.1
NC(=O)CC(NC(=O)Cc1cccc2ccccc12)c1ccc(NCC2CC2)c([N+](=O)[O-])c1 (centres undefined)	none
Cc1cc(NC(=O)CSc2nc3c(sc4ccccc43)c(=O)n2CCCN2CCOCC2)n[nH]1	NR2E3 ag-2 72.3 | NR2E3 ag conf 96.2 | GAL4-VP16 luc inactive
CCc1cccc(NS(=O)(=O)c2ccc3c(c2)n(C)c(=O)n3C)c1	none | NR2E3 ag conf inactive | GAL4-VP16 luc inactive
COc1cc(CNc2ncnc3c2ncn3[C@H]2CN(Cc3ccncc3)C[C@@H](CO)O2)cc(OC)c1OC	none (no result: PP5 inh, PP1 counter, NR2E3 ag-1)
CCCn1c(=O)c2[nH]c(-c3ccc(OCC(=O)Nc4ccc(C#N)cc4)cc3)nc2n(CCC)c1=O	none
O=C(Nc1ccc(F)c(Cl)c1)c1csc(COCCO)n1	none (no result: PP5 inh, PP1 counter, NR2E3 ag-1)
C/C(=N\NC(=S)Nc1cccc(C)c1)c1ccccc1	NR2E3 ag-2 71.2 | NR2E3 ag conf inactive | GAL4-VP16 luc inactive
NNC(=O)c1cnn(Cc2ccccc2)c1N	none | NR2E3 ag conf inactive | GAL4-VP16 luc inactive

High-throughput results deposited in PubChem BioAssay by The Scripps Research Institute Molecular Screening Center.
